Pemphigus Ab inh: inhibitors of pemphigus antibody binding to DSG3, primary screen, biochemical, bead-based, flow cytometry, scFv-GFP. DSG3-coupled beads, scFv-anti-DSG3-GFP binding; hits give low values. binding (percent of control), % at 10 µM. 0.48% of 310,000 active;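 active = binding more than 3 SD below its plate's average and above zero; inconclusive = below that plate limit but binding exactly zero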;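 also: hits lower antibody fragment binding to DSG3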
UHRF1 binding: UHRF1 methylated DNA binding inhibitors, primary screen, counter-screen for MBD2 inhibitor project, biochemical, TR-FRET, human UHRF1, single concentration | E3 ubiquitin-protein ligase UHRF1 (Homo sapiens), Q96T88 | UHRF1 binding to methylated oligo | inhibition, % at 4.4 µM | 0.75% of 370,000 active | AID 687016, 2013; in the data active = inhibition above about 21%;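 also: UHRF1 SRA domain binding a hemimethylated CpG hairpin DNA probe; 0% = median of test compound wells and 100% = reference inhibitor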
Target sequence (Q96T88 whole entry, looked up, the tested form may be a part): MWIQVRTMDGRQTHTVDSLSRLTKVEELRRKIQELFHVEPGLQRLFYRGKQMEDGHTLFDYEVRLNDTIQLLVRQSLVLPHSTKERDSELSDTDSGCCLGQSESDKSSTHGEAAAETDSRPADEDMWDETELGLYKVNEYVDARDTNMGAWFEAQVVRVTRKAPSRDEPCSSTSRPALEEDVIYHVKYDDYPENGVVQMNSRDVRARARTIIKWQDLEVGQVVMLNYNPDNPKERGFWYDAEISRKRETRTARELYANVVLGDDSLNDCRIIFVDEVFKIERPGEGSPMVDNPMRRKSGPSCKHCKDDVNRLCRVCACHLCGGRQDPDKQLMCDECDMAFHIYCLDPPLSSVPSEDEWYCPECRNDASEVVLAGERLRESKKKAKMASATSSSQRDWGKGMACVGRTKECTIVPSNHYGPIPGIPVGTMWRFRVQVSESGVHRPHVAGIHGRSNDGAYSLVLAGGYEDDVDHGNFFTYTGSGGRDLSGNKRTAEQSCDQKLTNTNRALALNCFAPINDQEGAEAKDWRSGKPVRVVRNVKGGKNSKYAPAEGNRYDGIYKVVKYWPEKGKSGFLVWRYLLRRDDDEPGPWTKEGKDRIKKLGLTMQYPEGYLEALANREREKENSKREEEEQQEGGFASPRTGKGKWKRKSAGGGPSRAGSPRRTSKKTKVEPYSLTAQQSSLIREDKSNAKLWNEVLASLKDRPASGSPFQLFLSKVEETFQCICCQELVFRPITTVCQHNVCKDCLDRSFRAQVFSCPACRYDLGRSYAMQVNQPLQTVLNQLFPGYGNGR
DNMT1 inh: human DNMT1 methyltransferase inhibitors, primary screen, biochemical, molecular beacon, fluorescence, HinP1I cleavage, uHTS; DNA (cytosine-5)-methyltransferase 1 (Homo sapiens), P26358; inhibition (reported as % activation of signal), % at 10 µM; 0.83% of 360,000 active; in the data active = inhibition above about 50%
NS3 helicase inh: inhibitors of HCV NS3 helicase, primary screen, biochemical, Cy5 molecular beacon fluorescence; AID 1800, 2009; inhibition, % at 10.9 µM; 0.56% of 290,000 active; Hepatitis C virus NS3 helicase; NS3 helicase DNA unwinding;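 active = inhibition above the mean of all tested compounds plus 3 SD, set per campaign, cut at about 35% in these data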;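 also: 0% = DMSO wells and 100% = thioflavine S control wells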
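System: Hepatitis C virus NS3 helicase domain fragment enzyme | Reagent: Annealed dual-labelled DNA beacon duplex, ATP-started | Compound dosing: 10.9 µM single point, 0.8% DMSO | Incubation: 1 h reaction at 25 °C, ATP-initiated | Technique: Cy5 fluorescence | Evaluation: Percent inhibition from t60/t0 fluorescence ratio | Benchmarks: Low DMSO, high thioflavine S at 110 µM | Replication: Singlicate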
MBD2 DNA inh: inhibitors of MBD2 binding to methylated DNA, primary screen, biochemical, TR-FRET, DNA-binding domain, human. Methyl-CpG-binding domain protein 2 (Homo sapiens), Q9UBB5. MBD2 binding to methylated oligonucleotide. 0.31% of 370,000 active. inhibition, % at 4.4 µM; in the data active = inhibition above about 13%
SUMO1 PPI mod: modulators of SUMO1 protein-protein interactions, primary screen, biochemical, uHTS; Small ubiquitin-related modifier 1 (Homo sapiens), P63165; SUMO1 binding to a labelled peptide, TR-FRET, 1 h; inhibition, % at 20 µM; 0.33% of 360,000 active; AID 602429, 2012; in the data active = inhibition above about 37%
Numbers without * were called inactive; ? = inconclusive; / = no result shown. The list is not random: actives were taken first. Their share in the collection is about 2.5%.

SMILES	Pemphigus Ab inh	UHRF1 binding	DNMT1 inh	NS3 helicase inh	MBD2 DNA inh	SUMO1 PPI mod
Cc1ccc(-c2cc(C(=O)N3CCOCC3)c3ccccc3n2)cc1	90.3	26.8*	-4.6	5.9	-4.3	-1.8
Cn1cccc1C(C(=O)NC1CCCCC1)N(C(=O)Cc1cccs1)C1CC1 (stereo not given)	85.6	37.1*	7.2	-6.7	1.1	-2.7
Cc1cccc(OCC(=O)Nc2cc(C)on2)c1	116.0	2.3	-0.8	-3.6	2.6	-0.6
COc1ccc(/C=N\NC(=O)c2cc3c(ccc4ccccc43)o2)cc1O	100.4	-4.4	-5.6	-10.3	-3.4	67.9*
CC(C)OC(=O)c1ccc(N2CCN(c3ccc(F)cc3)CC2)nc1	105.5	0.8	4.1	-11.7	-0.6	-1.1
c1coc(Cn2nnnc2CN2CCN(C3CCCC3)CC2)c1	99.7	3.6	3.0	2.6	1.8	-4.0
Cc1ccccc1NC(=O)CCS(=O)(=O)c1ccc(Br)cc1	101.8	2.7	8.1	1.2	3.7	10.0
O=C(c1ccc(CNc2c(N3CCCC3)c(=O)c2=O)cc1)N1CC=C(c2ccccc2)CC1	86.5	2.5	8.7	-1.7	4.4	0.4
CCN1C(=O)/C(=C\c2ccc(-c3cccc(C(=O)OC)c3)o2)SC1=Nc1ccc(C(=O)O)cc1	/	-0.3	/	34.2	4.4	/
Cc1cc2oc(C(=O)N(Cc3cccs3)C3CCS(=O)(=O)C3)cc(=O)c2cc1Cl (stereo not given)	103.6	-1.2	5.2	-1.5	-0.1	-6.4
O=C(CSc1nnnn1-c1cccc(F)c1)Nc1nc2ccccc2s1	11.4*	-0.3	4.9	0.2	2.9	3.1
Cc1cc(C(=O)COC(=O)c2ccc(O)cc2)c(C)n1-c1ccccc1F	97.1	21.2*	-3.2	-10.1	12.5	1.0
CCCCn1c(N)c(N(CCOC)C(=O)c2ccc(Br)o2)c(=O)[nH]c1=O	103.5	0.8	-0.2	/	3.2	-2.8
Cc1ccc(C(=O)N2CCN(S(=O)(=O)c3ccccc3[N+](=O)[O-])C2)cc1	96.2	6.1	1.7	1.9	5.2	-6.8
O=C(CSc1cccc(C(F)(F)F)c1)Nc1nnc(C2CC2)s1	/	3.5	1.6	/	1.7	2.2
Cc1ccc(NC(=S)NC(=O)CC2CC(C)(C)OC2=O)cc1 (stereo not given)	103.8	62.3*	1.6	13.4	3.2	0.0
Cc1nc(NC(=O)/C=C/c2ccccc2)sc1C(=O)Nc1ccccc1Cl	78.0*	-1.4	38.9	-1.8	-1.6	3.7
CCC(=O)Nc1cccc(NC(=S)NC(=O)c2cccs2)c1	104.6	-3.2	-4.1	5.6	-3.6	-1.4
CC(C)Nc1ccc(Nc2ccnc3cc4ccccc4cc23)cc1	139.1	9.5	65.9*	-6.5	4.6	-68.8
CCOC(=O)c1c(NC(=O)c2ccco2)n(C2CCCCC2)c2nc3ccccc3nc12	120.1	11.6	39.3	5.0	-0.5	39.7*
O=C(c1cc(Br)c(Br)s1)N1CCOCC1	101.0	-0.3	-3.1	/	-5.5	-46.2
Cc1ccc(NC(=O)CSc2nc(N)cc(=O)[nH]2)cc1S(=O)(=O)N1CCCCC1	98.8	1.7	-5.9	/	-2.4	38.9*
COc1ccccc1-c1ccc(/C=C2/C=C(C)OC2=O)o1	/	-3.3	-1.7	14.6	0.9	-4.6
CCN(c1ccccc1)S(=O)(=O)c1cc(NC(=O)C2CC2)ccc1Cl	108.3	4.0	-2.3	/	3.0	1.1
COC(=O)[C@]12C[C@H](CC(=O)NCC3CCCCC3)C(=O)N(Cc3ccc4c(c3)OCO4)C1=C[C@H](C(C)(C)C)O[C@@H]2C	/	22.6*	/	/	6.1	/
SMILES	Pemphigus Ab inh	UHRF1 binding	DNMT1 inh	NS3 helicase inh	MBD2 DNA inh	SUMO1 PPI mod
O=C(O)c1ccc(-n2cc(C(=O)c3ccccc3O)cn2)cc1	94.1	3.8	2.2	19.5	0.9	10.6
COc1ccccc1NC(=S)NNC(=O)c1ccncc1	88.1	22.9*	0.9	-3.6	8.8	-1.2
COCC(C)n1c(C)cc(C(=O)Cn2nc(C(=O)O)c3ccccc3c2=O)c1C (stereo not given)	115.8	2.5	0.6	-11.3	2.2	-11.8
O=C(CCc1ccc(O)c(O)c1)N/N=C/c1ccc2c(c1)OCO2	100.9	21.2*	6.8	10.6	8.6	-17.6
CN(c1ccc(OCC(=O)Nc2nc(-c3ccccc3)cs2)cc1)S(=O)(=O)c1ccc(F)cc1	97.8	-2.8	-6.9	-10.4	-3.5	1.3
c1ccc2c(c1)ccn1c(Cc3ccsc3)c(C3CCCCC3)nc21	/	21.4*	/	/	5.8	7.6
CN1CCN(C(=O)C2CCN(S(=O)(=O)c3cnc[nH]3)CC2)CC1	85.9	1.4	1.6	-1.6	1.1	0.8
COc1ccc(-c2nc3c(C)cc(Br)cn3c2Cc2cccc(Cl)c2)cc1OC	/	21.6*	-13.4	/	7.3	1.1
O=C(Nc1ccccc1Br)C(=O)N1CCCC1	80.2	0.0	2.2	5.0	-0.8	-0.7
CC(C)c1cc(=O)n2[nH]c(SCc3ccccc3)nc2n1	100.9	-1.4	-0.4	13.5	6.7	6.5
CCOc1ccc(NC(=O)/C(C#N)=C/c2cn(CC(=O)O)c3ccccc23)cc1	118.0	4.5	-4.0	33.6	0.2	-22.8
CCN(CC(=O)Nc1c(F)cccc1F)C(=O)c1cccc(S(=O)(=O)N2CCN(c3ccccc3)CC2)c1	97.9	2.5	-4.1	-7.2	-0.7	-3.3
S=c1[nH]nc(COc2ccccc2)n1Cc1ccccc1	92.0	-0.4	6.1	6.7	-1.3	0.7
Cc1cccc(C(=O)NCC(=O)NC(C)CCc2ccccc2)c1 (stereo not given)	92.8	22.2*	1.6	-0.8	11.1	-1.2
CSCCC(NC(=O)c1ccccc1)C(=O)OCC(=O)NCc1ccco1 (stereo not given)	97.7	26.7*	9.6	/	-4.2	4.6
COCCNC(=O)C1CCCN(Cc2ccc(C(C)C)cc2)CC1 (stereo not given)	/	0.7	-1.3	/	-7.1	-1.9
COc1ccc(COCCN2CCN(S(=O)(=O)c3ccc(C)cc3)CCC2=O)cc1	/	5.4	/	-8.3	3.5	/
Cc1cccc(-c2nsc(SCC(=O)c3ccc(Cl)cc3)n2)c1	/	0.2	1.2	14.4	-2.5	-2.0
O=C(/C=C/c1ccco1)Nc1cccc(NC(=O)/C=C/c2ccco2)n1	96.7	21.1*	47.2	26.2	10.8	17.3

Screening results as filed in PubChem BioAssay.
